Screening results: PubChem, several laboratories
CHO parental Ca: ATP-evoked calcium signal inhibitors, parental CHO, primary screen, counter-screen for OX1R antagonist project, cell-based, fluorescence, Fluo-8 calcium dye; parental CHO-K1, ATP-induced calcium, Fluo-8 fluorescence; inhibition, % at 5.6 µM; 330,000 compounds, 0.63% hits;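 active means inhibition above that plate's mean sample inhibition plus 3 SD, cut at about 26% in these data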;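 further: 0% = ATP-challenged DMSO wells and 100% = DMSO wells without ATP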
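Test system: untransfected parental CHO cell line; also added: ATP stimulus; dosing: 5.6 µM, single dose; signal: calcium-sensitive Fluo-8 fluorescence; measure: percent inhibition of ATP-evoked calcium rise, normalized to controls; benchmarks: low control ATP plus DMSO, high control DMSO only; replication: one well per compound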
GPR7 antagonist: GPR7 receptor antagonists, primary screen, cell-based, fluorescence, single concentration; Neuropeptides B/W receptor type 1 (Homo sapiens), P48145; GPR7-expressing cells, fluorescence antagonist assay; inhibition, % at 4.4 µM; 290,000 compounds, 1.1% hits; AID 1861, 2009; in the data active means inhibition above about 16%, passing the limit was not always enough;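 further: cells stimulated with the agonist NPW; 0% = agonist with vehicle and 100% = vehicle without agonist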
OX1R antag-1: OX1R (HCRTR1) antagonists, primary screen, fluorescence, CHO/OX1R cells, Fluo-8 calcium, orexin A; Orexin/Hypocretin receptor type 1 (Homo sapiens), O43613; Fluo-8 calcium fluorescence; inhibition, % at 5 µM; 330,000 compounds, 0.43% hits;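 active means inhibition above its plate's threshold, mean inhibition of all tested compounds on the plate plus 3 SD, cut at about 37% in these data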;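 further: 0% = orexin A challenge wells and 100% = SB-334867-A antagonist wells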
Target sequence (O43613 whole entry, looked up): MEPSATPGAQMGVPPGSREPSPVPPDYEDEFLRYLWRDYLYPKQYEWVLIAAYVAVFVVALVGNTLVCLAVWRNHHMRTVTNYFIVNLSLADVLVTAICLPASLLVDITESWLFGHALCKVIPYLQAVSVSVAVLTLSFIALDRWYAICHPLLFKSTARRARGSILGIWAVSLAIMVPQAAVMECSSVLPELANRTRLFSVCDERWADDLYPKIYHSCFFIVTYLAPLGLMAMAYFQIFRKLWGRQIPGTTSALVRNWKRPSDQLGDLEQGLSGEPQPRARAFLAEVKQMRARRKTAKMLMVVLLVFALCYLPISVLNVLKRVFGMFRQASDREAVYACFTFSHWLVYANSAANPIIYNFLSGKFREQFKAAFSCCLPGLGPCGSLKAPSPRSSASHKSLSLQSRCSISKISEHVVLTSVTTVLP
EP2 antag: human EP2 receptor antagonists, primary screen, TR-FRET cAMP, C6 glioma cells. 260,000 compounds, 0.52% hits. C6 glioma cells expressing human EP2; cells stimulated with saturating PGE2. AID 1422, 2008. Prostaglandin E2 receptor EP2 subtype (Homo sapiens), P43116. inhibition, % at 25 µM;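 active means percent inhibition above 40 after rounding to a whole number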;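 further: rat C6 glioma host cells with rolipram phosphodiesterase inhibitor present; the protocol text gives 20 µM as final concentration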
OX1R antag-2: antagonists of human orexin 1 receptor (OX1R) | Orexin/Hypocretin receptor type 1 (Homo sapiens), O43613 | OX1R-expressing cells, FRET antagonist read-out | inhibition, % at 6.6 µM | 330,000 compounds, 1.8% hits; in the data active means inhibition mostly above about 38%, no sharp cut-off; inactive means mostly below about 40%;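 further: 0% = agonist challenge alone and 100% = reference antagonist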
EP2 mod: EP2 receptor modulators, cAMP readout, primary screen, cell-based, HTRF cAMP, PGE2 stimulation; Prostaglandin E2 receptor EP2 subtype (Homo sapiens), P43116; EP2-expressing cells, cAMP HTRF FRET, PGE2 co-stimulation; induction, % at 25 µM; 260,000 compounds, 0.83% hits; AID 940, 2007;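 active means compounds whose cAMP rise, as percent of the full-agonist control response, exceeds 60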;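 further: rat C6 glioma line stably carrying human EP2 under a CMV promoter; the protocol text gives 20 µM as final concentration; 100% = response of wells given 1 µM PGE2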
Active calls of the source: *; ! = not active in a repeat. Only some compounds are listed: those with a hit (about 3.7% of all), similar ones and a draw of the others.

`O=C1CN(C(=O)c2cccc(S(=O)(=O)N3CCCC3)c2)c2ccccc2N1` gave CHO parental Ca -4, GPR7 antagonist -8, OX1R antag-1 -22, EP2 antag 3, OX1R antag-2 3 and EP2 mod 12.
Screening CC(=O)N1c2c(ccc3ccccc23)C(C)CC12CCCCC2 (centres undefined) returned CHO parental Ca -17, GPR7 antagonist -7, OX1R antag-1 -20, EP2 antag 12, OX1R antag-2 29 and EP2 mod 29.
CCOP(=O)(OCC)C(NC(=O)c1cc([N+](=O)[O-])cc([N+](=O)[O-])c1)C(F)(F)F (centres undefined) was read as CHO parental Ca -17, GPR7 antagonist -2, OX1R antag-1 -26, EP2 antag 7, OX1R antag-2 67* and EP2 mod 23.
`Cc1sc(NC(=O)C2CCCCC2C(=O)O)c(C(N)=O)c1-c1ccccc1` (centres undefined) gave CHO parental Ca -4, GPR7 antagonist 4, OX1R antag-1 -27, EP2 antag 16, OX1R antag-2 34 and EP2 mod 3.
Screening O=C(c1cccs1)N1CCC(n2nc(-c3ccco3)ccc2=O)CC1 returned EP2 mod -15.
Screening O=C(CCS(=O)(=O)Cc1ccccc1)Nc1ncc([N+](=O)[O-])s1 returned CHO parental Ca -2, GPR7 antagonist -9, OX1R antag-1 -15 and OX1R antag-2 49*.
Screening COc1ccc(NC(=O)/C(Cl)=C(/Cl)S(=O)Cc2ccccc2)cn1 (centres undefined) returned CHO parental Ca 7, GPR7 antagonist 40*, OX1R antag-1 7, EP2 antag 10, OX1R antag-2 6 and EP2 mod -28.
For O=C(N/N=C/c1ccc2ncccc2c1)c1cc(-c2cccs2)nc2ccccc12 the results were CHO parental Ca -18, GPR7 antagonist 3, OX1R antag-1 19, EP2 antag 8, OX1R antag-2 62* and EP2 mod -6.
`CCN1CCN(C(c2cc3cccc(C)c3[nH]c2=O)c2nnnn2C2CCCCC2)CC1` (centres undefined) gave EP2 antag 8 and EP2 mod -2.
O=C(NCCc1ccccc1)C(c1cccs1)N(C(=O)CCl)c1ccc(Cl)cc1 (centres undefined) was read as CHO parental Ca -15, GPR7 antagonist 23*, OX1R antag-1 -21, EP2 antag 4, OX1R antag-2 39 and EP2 mod 36.
For c1ccc(-c2cc(-c3nnc(-c4ccncc4)o3)c3ccccc3n2)cc1 the results were EP2 antag 8 and EP2 mod 80*.
For Cc1ccccc1CS(=O)(=O)c1nnc([C@H](CC(C)C)NC(=O)OC(C)(C)C)o1 the results were CHO parental Ca 43*, GPR7 antagonist 16, OX1R antag-1 10, EP2 antag 5, OX1R antag-2 12 and EP2 mod 11.
For CCOc1ccc2nc3cc(N)ccc3c(N)c2c1 the results were EP2 antag 24 and EP2 mod 24.
COC(=O)CSc1cc(SCC(=O)OC)c(C#N)c(SCC(=O)OC)c1 was read as CHO parental Ca -17, GPR7 antagonist -18, OX1R antag-1 -10, EP2 antag 55*, OX1R antag-2 42 and EP2 mod 7.
`Cc1ccc(C2=[N+]([O-])C(C)(C)CC2)cc1` gave CHO parental Ca -3, GPR7 antagonist 3, OX1R antag-1 -16, EP2 antag 9, OX1R antag-2 13 and EP2 mod 8.
Screening CCOc1cc(CNCCSc2nnnn2C)cc(Br)c1OCc1ccccc1 returned CHO parental Ca 66*, GPR7 antagonist 7, OX1R antag-1 51*, EP2 antag 19, OX1R antag-2 11 and EP2 mod -23.
For C=CCn1c(SCC(=O)c2cccs2)nc2sc(C)c(C)c2c1=O the results were CHO parental Ca -29, GPR7 antagonist -9, OX1R antag-1 22, EP2 antag 6, OX1R antag-2 45 and EP2 mod -93.
`CCN1C(=O)/C(=C/c2ccc(N3CCCC3)cc2)NC1=S` gave CHO parental Ca 62*, GPR7 antagonist 10, OX1R antag-1 74*, EP2 antag 7, OX1R antag-2 27 and EP2 mod -22.
`CC1(c2ccc(OC(F)F)cc2)NC(=O)N(CC(=O)Nc2ccc(S(N)(=O)=O)cc2)C1=O` (centres undefined) gave CHO parental Ca -6, GPR7 antagonist -9, OX1R antag-1 -5, EP2 antag 6, OX1R antag-2 5 and EP2 mod 18.
Screening COC(=O)CC1C(=O)NCCN1C(=O)c1ccc([N+](=O)[O-])cc1 (centres undefined) returned CHO parental Ca -6, GPR7 antagonist -18, OX1R antag-1 -4 and OX1R antag-2 19.
For CCC(=O)N(CCC(c1ccco1)c1ccccc1OC)Cc1cccs1 (centres undefined) the results were CHO parental Ca -6, GPR7 antagonist 19*, OX1R antag-1 -29, EP2 antag 7, OX1R antag-2 18 and EP2 mod 47.
O=C(c1ccccc1)N1CCN(C(=O)c2cc3ccccc3oc2=O)CC1 was read as CHO parental Ca -2, GPR7 antagonist -11, OX1R antag-1 -10 and OX1R antag-2 14.
For Cc1ccc(N)cc1O the results were CHO parental Ca -5, OX1R antag-1 -11 and OX1R antag-2 38*.
`Cc1ccccc1NC(=O)c1cc(N)ccc1N1CCCCC1` gave CHO parental Ca -17, GPR7 antagonist -8, OX1R antag-1 -14, EP2 antag 6, OX1R antag-2 4 and EP2 mod 43.
`Cn1cnnc1Sc1ccc([N+](=O)[O-])cn1` gave EP2 antag 16 and EP2 mod -2.
`Clc1ccccc1-c1ncnc2ccc(Br)cc12` gave CHO parental Ca -20, GPR7 antagonist -22, OX1R antag-1 -26, EP2 antag 17, OX1R antag-2 36 and EP2 mod 64*!.
For Cc1c(C(=O)O)c(O)cc2c1C(=O)c1c(O)c([C@@H]3O[C@H](CO)[C@@H](O)[C@H](O)[C@H]3O)c(O)c(O)c1C2=O the results were CHO parental Ca 11, OX1R antag-1 -9 and OX1R antag-2 71*.
For Cc1nnc(N/N=C/c2cccc(OCc3ccc(Cl)c(Cl)c3)c2)n1N the results were CHO parental Ca -9, GPR7 antagonist -5, OX1R antag-1 -6, EP2 antag 9, OX1R antag-2 44* and EP2 mod -7.
